A selection: hits, their analogues and other compounds. The true share with any hit is near 2%.
LMPTP inh – blocks human LMPTP phosphatase | recombinant LMPTP-A, OMFP fluorogenic substrate, fluorescence intensity | inhibition, % at 20 µM | 360,000 tested, 0.22% active | AID 651560;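 active = compounds that cut the enzyme signal by at least half of the control window in the single-dose screen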
Target sequence (P24666 whole entry, looked up): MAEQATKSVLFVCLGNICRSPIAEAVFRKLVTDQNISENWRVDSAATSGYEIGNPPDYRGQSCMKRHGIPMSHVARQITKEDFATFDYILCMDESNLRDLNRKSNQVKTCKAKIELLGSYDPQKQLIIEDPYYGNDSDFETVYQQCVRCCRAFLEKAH
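Test system: LMPTP-A, protein tyrosine phosphatase of low molecular weight; Input: 0.625 nM enzyme; Incubation: 50 min dark incubation at room temperature; Signal: endpoint fluorescence intensity from OMFP dephosphorylation; Read-out basis: % inhibition versus control wells.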
DNMT1 block – inhibitors of human DNMT1. P26358. DNMT1 molecular beacon, Hinp1I cleavage, fluorescence. inhibition (reported as % activation of signal), % at 10 µM. 360,000 tested, 0.83% active. AID 588458; in the data active = inhibition above about 50%
Rpn11 block – Rpn11 (human) deubiquitinase inhibition. human 26S proteasome, Ub4-pepOG fluorescence polarization; 20S core pre-blocked with epoxomicin. inhibition, % at 20 µM. 360,000 tested, 0.59% active. AID 588493;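 active = inhibition at 20 µM, scaled to each plate's controls, above about 33%, limit read from the data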
Target sequence (O00487 whole entry, looked up): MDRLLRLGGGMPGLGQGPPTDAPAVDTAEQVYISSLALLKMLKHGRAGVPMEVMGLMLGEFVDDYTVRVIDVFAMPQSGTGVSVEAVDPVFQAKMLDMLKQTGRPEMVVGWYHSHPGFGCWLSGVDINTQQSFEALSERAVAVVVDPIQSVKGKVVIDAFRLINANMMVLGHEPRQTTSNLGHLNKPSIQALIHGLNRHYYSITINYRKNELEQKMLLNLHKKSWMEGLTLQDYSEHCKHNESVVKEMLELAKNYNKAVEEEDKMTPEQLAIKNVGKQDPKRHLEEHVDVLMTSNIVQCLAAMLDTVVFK
Scp-1 inhibitor – Scp-1 (human) phosphatase inhibition; Q9GZU7; Recombinant Scp1, phosphopeptide, malachite green phosphate absorbance; inhibition, % at 20 µM; 340,000 tested, 0.88% active;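 active = inhibition above about 50% at 20 µM, limit read from the data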
Target sequence (Q9GZU7 76-261 limits assumed): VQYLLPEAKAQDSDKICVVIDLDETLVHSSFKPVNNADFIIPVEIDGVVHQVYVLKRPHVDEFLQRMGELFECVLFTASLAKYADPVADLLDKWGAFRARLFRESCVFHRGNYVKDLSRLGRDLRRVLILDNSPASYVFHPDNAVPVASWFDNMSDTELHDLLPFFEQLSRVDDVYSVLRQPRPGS
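Assay system: SCP-1 catalytic fragment, aa 76-261 | Buffer or medium: Tris acetate buffer pH 5.5 with MgCl2 and Tween-20 | Compound: One concentration, 20 µM, with 1.0% DMSO | Also added: Phospho 17-mer peptide substrate | Signal: Absorbance at 630 nm | Incubation: 45 min enzyme reaction at room temperature | Measure: % inhibition of SCP-1 phosphate liberation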
STEP block – blocks human striatal-enriched tyrosine phosphatase; P54829; recombinant STEP, OMFP fluorogenic substrate, fluorescence; inhibition, % at 20 µM; 360,000 tested, 0.25% active; AID 588621;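 active = inhibition at 20 µM, scaled per plate between control wells, above about 37%, limit read from the data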
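Material: STEP (striatal-enriched tyrosine phosphatase) enzyme, cell-free; Compound dosing: 20 µM single dose in 1% DMSO; Technique: fluorescence read at 480 nm ex / 540 nm em; Times: reaction 20 min, ambient temperature; Medium: 50 mM Bis-Tris pH 6.0 with 2.5 mM DTT and 0.005% Tween 20; Also added: OMFP at 25 µM.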
Scp-1 conf – Scp-1 (human) inhibition, single-dose confirmed | shares compounds with Scp-1 inhibitor | recombinant SCP-1 catalytic domain, phosphate release, malachite green absorbance | inhibition, % at 20 µM | 2,500 tested, 61% active
MG interference – interferes with malachite green readout, flagging false Scp-1 hits | 2,500 tested, under 10 active | apparent inhibition (interference), % at 20 µM | shares compounds with Scp-1 inhibitor | Colorimetric interference counterscreen, malachite green absorbance 630 nm;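 also: compounds added after enzyme reaction finished so only phosphate colour detection is probed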
Scp1 DSF – binds human Scp-1, shifting its melting temperature; Recombinant SCP1, Sypro Orange thermal shift Tm; 1,500 tested, 25% active; shares compounds with Scp-1 inhibitor; thermal shift relative to vanadate control, % at 40 µM;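 active = substances whose mean melting-temperature shift, as a percentage of the reference inhibitor's shift, reaches about 5.3%, limit read from the data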
Beacon interf DR – counter-screen for DNMT1 inhibitors: spectral interference, dose response; shares compounds with DNMT1 block; molecular beacon fluorescence; IC50, µM; 200 tested, under 10 active; AID 602382; call rule not given here
DNMT1 inh conf – DNMT1 inhibition confirmation, single concentration; shares compounds with DNMT1 block; DNMT1 molecular beacon HinP1I cleavage, fluorescence; inhibition, % at 10 µM; 2,300 tested, 8% active;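 active = average inhibition of at least 30% in the single-concentration confirmation test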
DNMT1 interf – counter-screen for DNMT1 inhibitors: spectral interference | activation (fluorescence interference), % at 10 µM | 2,300 tested, 1% active | shares compounds with DNMT1 block | DNMT1 molecular beacon spectral interference counterscreen, fluorescence 485/520 | AID 602387;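 active = activation of at least 30% at 10 µM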;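 also: DNMT1 catalytic domain with a HinP1I cleavage step and a FAM/dabcyl DNA beacon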
A number is an active result; – = inactive; · = not tested or not shown.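 The calls were made as follows, unless noted: active = inhibition of at least 30% at 20 µM; inactive = the rest.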

SMILES	LMPTP inh	DNMT1 block	Rpn11 block	Scp-1 inhibitor	STEP block	Scp-1 conf	MG interference	Scp1 DSF	DNMT1 inh conf	DNMT1 interf	others
CCC1=NN2C(=N)/C(=C\c3ccc(OCc4cc(=O)n5nc(CC)sc5n4)c(OC)c3)C(=O)N=C2S1	–	87	–	75	–	51	–	–	–	–
O=C(OCc1cc(=O)n2c(n1)sc1ccccc12)c1cccc(O)c1	–	98.1	–	78.9	–	57.7	–	–	–	–
COc1ccc(N2Cc3cccc(C(=O)N4CCN(C(=O)c5ccco5)CC4)c3C2=O)cc1	–	80	–	92	–	60	–	–	–	–	Beacon interf DR=–
Cn1c(N)c(C(=O)COC(=O)c2cc(-c3ccco3)nc3ccccc23)c(=O)n(C)c1=O	62	110	–	73	–	67	–	15	31	–	Beacon interf DR=–
COC(=O)[C@]12CCCCC=C1N(Cc1ccc3c(c1)OCO3)C(=O)[C@H](CC(=O)NCc1ccc(OC)c(OC)c1)C2	–	·	·	·	·	·	·	·	·	·
CCC(=O)NC(c1cccs1)c1cc(Cl)c2ccccc2c1O (stereo unspecified)	–	–	–	–	–	·	·	·	·	·
Cc1ccc(S(=O)(=O)Cc2ccc(C(=O)N3CCc4ccccc4C3)o2)cc1	–	81.0	–	75.5	–	54.1	–	–	–	–
CCCc1nc(-c2cc3ccc(C)cc3[nH]c2=O)no1	–	–	–	–	–	·	·	·	·	·
O=C(Cc1coc2cc3c(cc12)CCC3)OCc1cc(=O)n2c(n1)sc1ccccc12	–	84.8	–	63.3	–	51.3	–	6.3	–	–
O=C(/C=C/c1ccco1)N1CCN(S(=O)(=O)c2ccccc2)CC1	–	66	–	73	–	70	–	–	–	–
O=C(Nc1cccc([N+](=O)[O-])c1)c1cccc(C(=O)Nc2cccc([N+](=O)[O-])c2)c1	–	86	–	74	–	85	–	–	–	–
N#Cc1c(-c2ccccc2)cc(-c2cccs2)nc1SCC(=O)O	–	–	–	–	–	·	·	·	·	·
Nc1ccn([C@@H]2O[C@H](C(=O)N[C@H](CO)c3ccccc3)[C@@H](O)[C@H]2O)c(=O)n1	–	–	–	·	–	·	·	·	·	·
O=C(CCCCn1c(=O)[nH]c2ccsc2c1=O)NCc1ccc2c(c1)OCO2	–	–	–	–	–	·	·	·	·	·
NS(=O)(=O)c1ccc(CNC(=O)Cc2cccs2)cc1	50	52	–	83	–	48	–	6.9	–	–
CC1(C)C[C@H]2C3=CCC4[C@@]5(C)CC[C@H](O)C(C)(C)C5CC[C@@]4(C)[C@]3(C)[C@@H](O)[C@@H](O)[C@@]2(CO)[C@@H](O)[C@@H]1O (stereo partly specified)	–	–	–	–	–	·	·	·	·	·
OC[C@@H]1CN(Cc2ccccc2)C[C@H](n2ccc3c(N4CCCC4)ncnc32)O1	–	–	–	·	–	·	·	·	·	·
O=C(Cc1ccc(S(=O)(=O)N2CCOCC2)s1)Nc1nc2c(s1)CCCC2	–	89	–	64	–	74	–	11	–	–
N#C/C(=C/c1ccc(C(=O)O)cc1)C(=O)Nc1ccccc1	–	–	–	–	–	·	·	·	·	·
N#Cc1c(/N=C/c2ccc(-c3ccccc3C(=O)O)o2)sc2c1CCCC2	–	52	–	57	–	43	–	8.0	–	–
COc1ccc(NC(=O)C2CC(c3cccc(Br)c3)=NO2)cc1OC (stereo unspecified)	–	–	–	–	–	·	·	·	·	·
CCOC(=O)c1cc(-c2ccc(N3CCOCC3)cc2)nn1-c1ccccc1C(=O)O	58	94	60	80	96	64	–	–	35	–	Beacon interf DR=–
CCOC(=O)C1C(C(=O)OC)=C(c2ccc(OC)cc2)c2ccccc2N1S(=O)(=O)C(F)(F)F (stereo unspecified)	–	–	–	–	–	·	·	·	·	·
CCOC(=O)C1=C(O)/C(=C\c2ccc(CNC(=O)C(=O)Nc3ccccc3)o2)N=C1C	–	101	–	97	–	62	–	6.2	–	–
CC1=C(C(=O)Nc2ccc(C(=O)NCCCN3CCCCC3C)cc2)SCCO1 (stereo unspecified)	–	–	–	·	–	·	·	·	·	·
SMILES	LMPTP inh	DNMT1 block	Rpn11 block	Scp-1 inhibitor	STEP block	Scp-1 conf	MG interference	Scp1 DSF	DNMT1 inh conf	DNMT1 interf	others
CCCCN1C(=O)C(=O)N(CC(=O)Nc2cc(S(=O)(=O)N(C)C)ccc2C)C1=O	–	–	–	–	–	·	·	·	·	·
CCN(CC)c1ccc(NC(=O)CCS(=O)(=O)c2ccc(Br)cc2)c(C)c1	–	97	–	82	–	49	–	–	42	–	Beacon interf DR=–
O=C(CCS(=O)(=O)c1ccc(Br)cc1)NCCC1=CCCCC1	–	65	–	63	–	72	–	–	–	–
N=C1/C(=C\c2ccc(Br)o2)C(=O)N=C2SC(CC(=O)N3CCCCC3)=NN12	–	94	–	80	–	48	–	12	–	–
COc1ccc(-c2cc(CNc3nc(NCc4ccccc4OC)nc4ccsc34)on2)cc1	–	–	–	·	–	·	·	·	·	·
O=C(N/N=C/c1ccc([N+](=O)[O-])o1)c1cn2ccc3ccccc3c2n1	–	55	–	80	–	–	–	·	–	–
C[C@H](CO)N1C[C@H](C)[C@@H](CN(C)S(=O)(=O)c2ccc(C#N)cc2)OCc2cn(nn2)CCCC1=O	–	–	–	·	–	·	·	·	·	·
CCc1nn(CCCC(=O)NC2CCCCC2C)c(=O)c2cc3occc3n12 (stereo unspecified)	–	–	–	·	–	·	·	·	·	·
c1coc(-c2nnc3sc(Cc4cccs4)nn23)c1	–	67	–	86	–	61	–	–	–	–
NC(=O)CC[C@H](NC(=O)c1ccc(F)cc1)C(=O)OCC(=O)Nc1c(F)c(F)c(F)c(F)c1F	–	–	–	–	–	·	·	·	·	·
O=C(O)/C(=C/c1ccco1)NC(=O)c1ccccc1	–	67	–	75	–	42	–	–	–	–
CC(C)[C@H](NC(=O)c1ccco1)C(=O)OCc1cc(=O)n2c(n1)sc1ccccc12	–	83.9	–	82.9	–	59.5	–	–	–	–
COc1cccc(-c2cnc3c(NC(C)=O)cc(-c4cccc(C(=O)NCCN(C)C)c4)cn23)c1	–	–	–	·	–	·	·	·	·	·
COC(=O)c1cc(C(C)=O)c(C)[nH]c1=O	–	–	–	–	–	·	·	·	·	·

Bioassay records deposited in PubChem by Sanford-Burnham Center for Chemical Genomics.
